Data as given in ChEMBL document CHEMBL4627320, “Discovery of CRBN E3 Ligase Modulator CC-92480 for the Treatment of Relapsed and Refractory Multiple Myeloma” (J Med Chem, 2020).
Activity calls are given as the source filed them. The rule behind the calls is not given here.

Experiments:
[1] = tested on: PBMC; experiment: Cytotoxicity against PBMC (unknown origin); assay type: cell-based
[2] = (§1) Antiproliferative activity against lenalidomide-resistant human H929-R10-1 cells incubated for 5 days by CellTiter-Glo assay; assay type: functional; conditions: 120 h
Summary of the method: (§2)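 H929 R10-1 cells kept in log phase at 37°C, 5% CO₂, and plated at 5000 cells/well. Compounds were added as 10-point duplicate curves starting at 10µM with 1:3 dilutions, in 0.1% DMSO, final volume 40µl. Plates were incubated for 5 days. Viability was read by CellTiter-Glo luminescence after 1 h at room temperature in the dark. IC50 is the mean of ≥3 separate determinations.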

[3] = target: Protein cereblon/Zinc finger protein Aiolos (Homo sapiens, UniProt Q96SW2+Q9UKT9); experiment: Induction of CRBN-mediated pLOC-ePL-tagged aiolos (unknown origin) degradation in human DF15 cells assessed as minimum protein remaining incubated for 4 hrs by luminescence based beta-galactosidase enzyme fragmentation complementation assay; assay type: cell-based
[4] = target: Protein cereblon/Eukaryotic peptide chain release factor GTP-binding subunit ERF3A (Homo sapiens, UniProt P15170+Q96SW2); experiment: Induction of CRBN-mediated pLOC-ePL-tagged GSPT1 (unknown origin) degradation in human DF15 cells assessed as minimum protein remaining incubated for 4 hrs by luminescence based beta-galactosidase enzyme fragmentation complementation assay; assay type: cell-based
[5] = target: Adrenergic receptor alpha-1 (Homo sapiens) (UniProt P35348+P25100+P35368); experiment: Inhibition of adrenergic receptor alpha1 (unknown origin) at 10 uM relative to control; assay type: protein assay
[6] = target: D(2) dopamine receptor (Homo sapiens, UniProt P14416); experiment: Inhibition of D2S (unknown origin) at 10 uM relative to control
[7] = organism: Homo sapiens; experiment: as §1; assay type: functional; summary of the method: as §2
[8] = organism: Homo sapiens; experiment: Induction of apoptosis in lenalidomide-resistant human H929-R10-1 cells assessed as caspase3 induction at 1 uM measured over 150 hrs by live cell imaging analysis; assay type: functional
Summary of the method: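 Lenalidomide-refractory H929 R10-1 cells were treated at concentrations from 1 nM to 1 μM. Caspase-3 induction was quantified by live-cell imaging over 150 h.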

[9] = target: Protein cereblon/DNA damage-binding protein 1 (Homo sapiens, UniProt Q96SW2); experiment: Displacement of Cy5-conjugated CELMoD from N-terminal 6-His tagged CRBN (1 to 442 residues) (unknown origin)/DDB1 (1 to 1140 residues) (unknown origin) incubated for 10 mins by FRET assay; assay type: protein assay
[10] = Solubility of the compound; assay type: physicochemical
[11] = organism: Homo sapiens; experiment: Induction of apoptosis in lenalidomide-resistant human H929-R10-1 cells assessed as p27 stabilization at 1 to 100 nM after 72 hrs by Western blot analysis; assay type: functional
Summary of the method: (§3)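 H929 R10-1 cells treated with DMSO or compound (1–100 nM) for 72 h, washed in PBS, lysed in NP-40/Tris pH 8 buffer with protease and phosphatase inhibitors; clarified lysates immunoblotted for p27, cleaved caspase-1, -3, -7 and cleaved PARP, with β-tubulin, using fluorescent secondary antibodies.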

[12] = organism: Homo sapiens; experiment: Induction of apoptosis in lenalidomide-resistant human H929-R10-1 cells assessed as increase in cleaved caspase1 level at 1 to 100 nM after 72 hrs by Western blot analysis; assay type: functional; summary of the method: as §3
[13] = organism: Homo sapiens; experiment: Induction of apoptosis in lenalidomide-resistant human H929-R10-1 cells assessed as increase in cleaved caspase7 level at 1 to 100 nM after 72 hrs by Western blot analysis; assay type: functional; summary of the method: as §3
[14] = organism: Homo sapiens; experiment: Induction of apoptosis in lenalidomide-resistant human H929-R10-1 cells assessed as increase in cleaved caspase3 level at 1 to 100 nM after 72 hrs by Western blot analysis; assay type: functional; summary of the method: as §3
[15] = organism: Homo sapiens; experiment: Induction of apoptosis in lenalidomide-resistant human H929-R10-1 cells assessed as increase in cleaved PARP level after 72 hrs by Western blot analysis; assay type: functional; summary of the method: as §3

Structure (SMILES)	EC50 [3]	inhibition [5]	inhibition [6]	IC50 [2]	other results
Nc1cccc2c1CN(C1CCC(=O)NC1=O)C2=O (stereo not drawn)	–	–	–	–	Activity [7]: inactive; Activity [8]: Active
C[C@@]1(N2Cc3c(OCc4ccc(CN5CCN(c6ccc(F)cc6F)CC5)cc4)cccc3C2=O)CCC(=O)NC1=O	> 100 nM	–	–	> 5000 nM	IC50 [9]: 9620 nM
Cc1ccc(NC(=O)NCc2ccc3c(c2)CN(C2CCC(=O)NC2=O)C3=O)cc1Cl (stereo not drawn)	–	–	–	–	IC50 [1]: > 5000 nM; Activity [7]: Active
O=C1CCC(N2Cc3c(OCc4ccc(CN5CCN(c6ccc(Cl)cc6Cl)CC5=O)cc4)cccc3C2=O)C(=O)N1 (stereo not drawn)	0.6 nM	–	–	6.7 nM	solubility [10]: < 7 µg/mL
Nc1cccc2c1C(=O)N(C1CCC(=O)NC1=O)C2=O (stereo not drawn)	–	–	–	–	Activity [7]: inactive; Activity [11]: inactive; Activity [12]: inactive; Activity [13]: inactive; Activity [14]: inactive; Activity [15]: inactive; Activity [8]: Active
O=C1CCC(N2Cc3c(OCc4ccccc4)cccc3C2=O)C(=O)N1 (stereo not drawn)	7.5 nM	–	–	> 10000 nM	–
C[C@]1(N2Cc3c(OCc4ccc(CN5CCN(c6ccc(F)cc6F)CC5)cc4)cccc3C2=O)CCC(=O)NC1=O	> 10 nM	–	–	496 nM	IC50 [9]: > 10000 nM
O=C1CCC(N2Cc3c(OCc4ccc(CN5CCN(c6ccccn6)CC5)cc4)cccc3C2=O)C(=O)N1 (stereo not drawn)	0.4 nM	99%	98%	4.6 nM	–
O=C1CCC(N2Cc3c(OCc4ccc(CN5CCC(C(F)(F)F)CC5)cc4)cccc3C2=O)C(=O)N1 (stereo not drawn)	0.6 nM	41.5%	95.4%	8.3 nM	–
O=C1CCC(N2Cc3c(OCc4ccc(CN5CCC(F)(F)CC5)cc4)cccc3C2=O)C(=O)N1 (stereo not drawn)	0.5 nM	–	–	20.5 nM	–
O=C1CCC(N2Cc3c(OCc4ccc(C(=O)N5CCN(c6ccc(F)cc6)CC5)cc4)cccc3C2=O)C(=O)N1 (stereo not drawn)	0.3 nM	–	–	3.7 nM	solubility [10]: < 7 µg/mL

More lines, main results first:

EC50 [3]	inhibition [5]	inhibition [6]	Structure (SMILES)	IC50 [2]	other results
0.1 nM	100%	94.7%	O=C1CCC(N2Cc3c(OCc4ccc(CN5CCN(c6ccc(F)cc6)CC5)cc4)cccc3C2=O)C(=O)N1 (stereo not drawn)	2.8 nM	Activity [1]: Non-Toxic; EC50 [4]: > 10000 nM
0.1 nM	63%	94%	CC(C)C1CCN(Cc2ccc(COc3cccc4c3CN(C3CCC(=O)NC3=O)C4=O)cc2)CC1 (stereo not drawn)	1.4 nM	–
0.3 nM	21.5%	66%	CC1(C)CCN(Cc2ccc(COc3cccc4c3CN(C3CCC(=O)NC3=O)C4=O)cc2)CC1 (stereo not drawn)	9.9 nM	–
0.1 nM	74.1%	5.6%	O=C1CCC(N2Cc3c(OCc4ccc(C(=O)N5CCN(c6ccc(Cl)cc6Cl)CC5)cc4)cccc3C2=O)C(=O)N1 (stereo not drawn)	3.3 nM	solubility [10]: < 7 µg/mL
0.2 nM	–	–	O=C1CCC(N2Cc3c(OCc4ccc(CN5CCN(c6ccccc6F)CC5)cc4)cccc3C2=O)C(=O)N1 (stereo not drawn)	5 nM	Activity [1]: Non-Toxic; EC50 [4]: > 10000 nM
0.1 nM	–	–	O=C1CCC(N2Cc3c(OCc4ccc(CN5CCN(c6ccc(Cl)cc6)CC5)cc4)cccc3C2=O)C(=O)N1 (stereo not drawn)	3.6 nM	Activity [1]: Non-Toxic; EC50 [4]: > 10000 nM
0.1 nM	–	–	O=C1CCC(N2Cc3c(OCc4ccc(CN5CCN(c6cccc(F)c6)CC5)cc4)cccc3C2=O)C(=O)N1 (stereo not drawn)	3.7 nM	Activity [1]: Non-Toxic; EC50 [4]: > 10000 nM
0.2 nM	–	–	O=C1CCC(N2Cc3c(OCc4ccc(CN5CCN(c6ccc(Cl)cc6Cl)CC5)cc4)cccc3C2=O)C(=O)N1 (stereo not drawn)	9.2 nM	Activity [1]: Non-Toxic; EC50 [4]: > 10000 nM
0.1 nM	–	–	O=C1CC[C@H](N2Cc3c(OCc4ccc(CN5CCN(c6ccc(F)cc6F)CC5)cc4)cccc3C2=O)C(=O)N1	3.8 nM	IC50 [9]: 37 nM
